ChEMBL document CHEMBL1149835, “Citrinin dimers from the halotolerant fungus Penicillium citrinum B-57” (J Nat Prod, 2008)

Key:
[1] = test system: Radical scavenging activity; assay: Antioxidant activity assessed as DPPH free radical scavenging activity after 30 mins; format: functional
In short: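 DPPH dissolved in MeOH; 160 µL of reaction mixture containing test sample combined with 40 µL DPPH solution, kept in the dark 30 min. Absorbance read at 520 nm and percent inhibition calculated. IC50 (µM giving 50% inhibition of DPPH radical) derived from the log-dose inhibition curve. L-ascorbic acid served as positive control.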

[2] = Cytotoxicity against mouse NS1 cells; format: functional
[3] = test system: A549; assay: Cytotoxicity against human A549 cells after 24 hrs by SRB assay; format: functional, cell-based; details: A549, 24 h
In short: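 SRB method: cells plated at 2 × 10^5 cells/mL, then test solutions in MeOH added and cultured a further 24 h. Cells fixed with 12% trichloroacetic acid, stained with 0.4% SRB, absorbance read at 515 nm. IC50 (concentration inhibiting proliferation 50%) calculated from the linear portion of log dose-response curves; paclitaxel positive control.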

[4] = test system: Bel-7402; assay: Cytotoxicity against human Bel7402 cells after 24 hrs by SRB assay; format: functional, cell-based; details: Bel-7402, 24 h
[5] = test system: P388; assay: Cytotoxicity against mouse P388 cells after 72 hrs by MTT assay; format: functional, cell-based; details: P388, 72 h
In short: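 P388 and HL-60 cells seeded at 5 × 10^4 cells/mL and pre-incubated 24 h. Test solutions in MeOH added, then 72 h exposure. MTT (5 mg/mL solution) added for 4 h, formazan dissolved in DMSO, absorbance read at 540 nm. IC50 taken from the linear part of log dose-response curves. Paclitaxel as positive control.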

[6] = test system: HL-60; assay: Cytotoxicity against human HL60 cells after 72 hrs by MTT assay; format: functional, cell-based; details: HL-60, 72 h

| Compound | IC50 [1] | also measured |
| --- | --- | --- |
| CC1=C2C(=CO[C@H](C)[C@H]2C)C(O)=C(C(=O)O)C1=O [CITRININ] | 160 µM | – |
| Cc1c2c(c3oc4cc(=O)c(C)c5c-4c(c3c1O)O[C@H](C)[C@H]5C)O[C@H](C)[C@H]2C [DICITRININ A] | 10.6 µM | LD99 [2]: 6.3 µg/mL |
| Cc1c(O)c(C(=O)O)c(O)c2c1[C@H](C)[C@@H](C)OC2 [DIHYDROCITRININ] | 123 µM | – |
| Cc1c(O)c(C(=O)O)c(O)c2c1[C@H](C)[C@@H](C)OC2=O [DIHYDROCITRINONE] | > 1000 µM | – |
| CC(=O)O[C@H]1C(=O)[C@@]2(C)[C@H]([C@H](OC(=O)c3ccccc3)[C@]3(O)C[C@H](OC(=O)[C@H](O)[C@@H](NC(=O)c4ccccc4)c4ccccc4)C(C)=C1C3(C)C)[C@]1(OC(C)=O)CO[C@@H]1C[C@@H]2O [PACLITAXEL] | – | IC50 [3]: 0.93 µM |
| Cc1c(O)c2c(c3c1[C@H](C)[C@@H](C)O3)Oc1cc(O)c(C)c3c1[C@H]2O[C@H](C)[C@H]3C [PENICITRINOL A] | 26.8 µM | – |
| CO[C@@]12O[C@H](C)[C@@H](C)C1=C(C)C(=O)C1=C2Oc2cc(O)c(C)c3c2[C@H]1O[C@H](C)[C@H]3C [PENICITRINOL B] | 291 µM | IC50 [4]: > 50 µM; IC50 [3]: > 50 µM; IC50 [5]: > 50 µM; IC50 [6]: > 50 µM |

More lines, main results first:

| IC50 [1] | Compound | also measured |
| --- | --- | --- |
| 3.8 µM | Cc1cc(O)c(C)c(O)c1C | – |
| 22.7 µM | O=C1O[C@H]([C@@H](O)CO)C(O)=C1O [ASCORBIC ACID] | – |
| 58.7 µM | CC1=C([C@H](C)[C@@H](C)OC=O)C(=O)C2=C(C1=O)[C@@H]1O[C@H](C)[C@@H](C)c3c(C)c(O)cc(c31)O2 [CITRININ H1] | – |
| 0.8 µM | Cc1cc(O)cc(O)c1 [ORCINOL] | – |
| 55.3 µM | Cc1c([C@H](C)[C@H](C)O)c(O)c2oc3cc(=O)c(C)c4c-3c(c2c1O)O[C@H](C)[C@H]4C [PENNICITRINONE C] | IC50 [4]: > 50 µM; IC50 [3]: > 50 µM; IC50 [5]: > 50 µM; IC50 [6]: > 50 µM |
| 796 µM | Cc1c([C@H](C)[C@@H](C)O)cc(O)c(C(=O)O)c1O [PHENOL A ACID] | – |
| 22.5 µM | Cc1c(O)cc(O)cc1[C@H](C)[C@@H](C)O [PHENOL A] | – |
| > 1000 µM | Cc1c(O)c(C)c2c(c1O)C(=O)OC(C)(O)C2 (centres undefined) [SCLEROTININ B] | – |
